From PubChem BioAssay
MrgX1 agonist: activates human MrgX1 receptor signaling; B-score at 10 µM; 310,000 compounds, 0.44% hits; MrgX1-HEK293 cells, Fluo-4 calcium fluorescence, agonist mode; stronger effect = higher value; AID 588627; Q96LB2;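 active = calcium response B-score plate-corrected fluorescence ratio at least 3 library SD, with starting fluorescence B-score inside 5 SD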
Target sequence (Q96LB2 whole entry, looked up): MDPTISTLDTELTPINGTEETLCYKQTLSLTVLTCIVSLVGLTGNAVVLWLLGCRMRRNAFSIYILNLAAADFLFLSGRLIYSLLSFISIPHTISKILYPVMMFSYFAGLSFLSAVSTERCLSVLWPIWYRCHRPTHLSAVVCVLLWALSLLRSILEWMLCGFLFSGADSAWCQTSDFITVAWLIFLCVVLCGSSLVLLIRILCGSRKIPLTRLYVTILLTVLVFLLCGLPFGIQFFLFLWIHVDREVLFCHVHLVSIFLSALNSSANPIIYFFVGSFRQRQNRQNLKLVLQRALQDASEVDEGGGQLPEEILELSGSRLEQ
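Test system: HEK293 cells stably expressing human MrgX1 receptor; amount: 15,000 cells per well; doses: compound delivered in addition one of three; times: overnight plating before 1 h dye loading; detection: Fluo-4 NW calcium-flux fluorescence, kinetic read; read-out basis: B-scored fluorescence response ratio; controls: positive and negative controls per plate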
RGS4 inh: inhibitors of human RGS4. 310,000 compounds, 0.45% hits. P49798. HEK293 M3R/RGS4 inducible, Fluo-4 calcium flux; stronger effect = higher value; triggered by carbachol at its EC20. B-score at 10 µM. AID 463165;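 active = B-score, a plate-corrected calcium signal, over three deviations above library mean, with baseline fluorescence within five deviations of library mean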;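 also: RGS4 expression induced by doxycycline in cells with stable M3 receptor; B-score is computed from the integrated fluorescence ratio over baseline after carbachol; higher B-score means a larger calcium signal and so more RGS4 inhibition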
Target sequence (P49798 whole entry, looked up): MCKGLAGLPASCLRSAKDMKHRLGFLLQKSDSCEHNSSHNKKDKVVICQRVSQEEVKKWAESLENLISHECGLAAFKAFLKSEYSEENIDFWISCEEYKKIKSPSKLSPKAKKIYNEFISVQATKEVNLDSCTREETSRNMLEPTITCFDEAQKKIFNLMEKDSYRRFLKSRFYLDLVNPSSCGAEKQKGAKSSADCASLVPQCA
MrgX1 PAM: allosterically activates human MrgX1 receptor signaling; Q96LB2; MrgX1-HEK293, Fluo-4 calcium flux, FDSS; stronger effect = higher value; B-score at 10 µM; 310,000 compounds, 0.63% hits; AID 588675;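 active = plate-corrected calcium response at least 3 library SD above typical, normal starting fluorescence, not activating the receptor alone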;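 also: compound read alongside a low EC10 to EC30 dose of BAM8-22 agonist; peak minus trough fluorescence over baseline measured at the second addition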
Lipid droplet: hepatic lipid droplet formation modulation | AML12 mouse hepatocytes, oleate lipid droplets, BODIPY imaging | inhibition, % at 6.5 µM | 240,000 compounds, 0.4% hits;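 active = lipid droplet intensity inhibited by at least 50%, with more than 500 cells counted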
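Assay system: AML12 hepatocytes (mouse) / Also added: 100 µM oleic acid challenge / Times: overnight treatment with compound plus oleate / Detection: high-content imaging of BODIPY-stained droplets and DAPI nuclei / Evaluation: % inhibition of lipid droplet signal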
MrgX1 antagonist: human MrgX1 receptor antagonism, primary screen; Q96LB2; MRGX1-HEK293 calcium flux, Fluo-4, BAM8-22 antagonism; stronger effect = lower value; B-score at 10 µM; 310,000 compounds, 1.3% hits;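 active = calcium-response B-score plate-corrected more than 3 library SD below zero, starting fluorescence within 5 deviations, no agonist response on first addition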;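 also: peak minus trough fluorescence over baseline after final BAM8-22 challenge near maximal dose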
RGS4 pot: RGS4 potentiation or activation. HEK293 M3R/inducible RGS4, carbachol calcium flux Fluo4; stronger effect = lower value. B-score at 10 µM. 310,000 compounds, 0.92% hits. AID 463111;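 active = B-score of the integrated calcium signal more than 4 SD below the library mean, with starting fluorescence not abnormally high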;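 also: negative B-score means reduced calcium response which marks RGS4 activation or potentiation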
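Reagent: ECmax carbachol challenge; Test system: M3R-expressing HEK293 line, RGS4 induced by doxycycline; Schedule: overnight RGS4 induction, 30 min dye load 37 °C, 20 min compound RT; Detection: calcium dye Fluo4 fluorescence; Read-out: Agonist-evoked peak-minus-minimum fluorescence over baseline, integrated ratio, B score.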
Lipid drop inh: confirmation of inhibitors of hepatic lipid droplet formation | inhibition, % at 5.2 µM | AML12 mouse hepatocytes, BODIPY lipid droplet imaging; droplets induced with 100 µM oleic acid | shares compounds with Lipid droplet | 870 compounds, 65% hits | AID 463183;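 active = inhibition of lipid droplet metric at least 50%, with more than 300 cells in each of four replicates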;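 also: plate controls were DMSO with oleic acid for no effect and 5 µM Triacsin-C for full effect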
AML12 cytotox: counter-screen for cytotoxicity in AML12 mouse hepatocytes; DAPI nuclear morphology cytotoxicity imaging; stronger effect = higher value; cells fed 100 µM oleate overnight; shares compounds with Lipid droplet; 870 compounds, 3% hits; z-score at 5 µM; in the data active = z-score above about 6.3;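 also: compound exposure lasted overnight at 37 °C before fixation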
AML12 tox ATP: AML12 hepatocyte cytotoxicity, confirmed | shares compounds with Lipid droplet | AML12 mouse hepatocyte viability, ATP luminescence; cells loaded with 100 µM oleic acid | cytotoxicity, % at 50 µM | 530 tested, under 10 active | AID 463219;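 active = cytotoxicity above 50% in each of four replicates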;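 also: compound exposure lasted overnight at 37 °C before the ATP read; 0% = DMSO-treated cells and 100% = wells with no cells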
* = called active by the depositor; ! = not confirmed by another sample. Most compounds without a hit are left out; they make up all but 3.8% or so of the library.

Results for COc1cc(NC(=O)c2cccs2)c(OC)cc1NC(=O)CCC(=O)Nc1ccc2ncccc2c1 ?
RGS4 inh: inactive; Lipid droplet: 68*; RGS4 pot: inactive; Lipid drop inh: 95*; AML12 cytotox: 0.97; AML12 tox ATP: 68

How did COc1ccc(NS(=O)(=O)c2ccc(F)c(Cl)c2)cn1 do in these assays?
MrgX1 agonist: inactive; RGS4 inh: inactive; MrgX1 PAM: inactive; MrgX1 antagonist: inactive; RGS4 pot: inactive

Results for O=C(Nc1ccc(Cl)c([N+](=O)[O-])c1)ONC1=NCCCCC1 ?
MrgX1 agonist: inactive; RGS4 inh: inactive; MrgX1 PAM: inactive; Lipid droplet: -19; MrgX1 antagonist: inactive; RGS4 pot: inactive

How did NS(=O)(=O)c1ccc(CCNC(=O)c2cc([N+](=O)[O-])ccc2N2CCCCC2)cc1 do in these assays?
MrgX1 agonist: inactive; RGS4 inh: inactive; MrgX1 PAM: inactive; Lipid droplet: -39; MrgX1 antagonist: inactive; RGS4 pot: inactive

Results for O=C(c1ccc([N+](=O)[O-])s1)N1CCc2ccccc21 ?
MrgX1 agonist: inactive; RGS4 inh: inactive; MrgX1 PAM: inactive; Lipid droplet: 8; MrgX1 antagonist: inactive; RGS4 pot: inactive

Results for COC(=O)c1cccc(C(=O)N2CCC(CO)(CCc3ccccc3)CC2)c1 ?
MrgX1 agonist: inactive; RGS4 inh: inactive; MrgX1 PAM: inactive; Lipid droplet: -16; MrgX1 antagonist: inactive; RGS4 pot: inactive

What do the screens show for `CCC(C)(C)NC(=O)C(c1ccc(OC)cc1)N(CC1CCCO1)C(=O)CCC(=O)Nc1cc(C)on1` (configuration not stated)?
MrgX1 agonist: inactive; RGS4 inh: inactive; MrgX1 PAM: inactive; Lipid droplet: 79*; MrgX1 antagonist: inactive; RGS4 pot: inactive; Lipid drop inh: 91*; AML12 cytotox: -0.48; AML12 tox ATP: 11

Results for Nc1c(C(=O)c2ccccc2)sc2nsc(SCCN3CCCC3)c12 ?
MrgX1 agonist: inactive; RGS4 inh: inactive; MrgX1 PAM: inactive; Lipid droplet: -4; MrgX1 antagonist: inactive; RGS4 pot: inactive

What do the screens show for `Cc1cc(C)nc(NCCO)n1`?
MrgX1 agonist: inactive; RGS4 inh: inactive; MrgX1 PAM: inactive; Lipid droplet: 81*; MrgX1 antagonist: inactive; RGS4 pot: inactive; Lipid drop inh: 30; AML12 cytotox: -0.23

Results for Cc1cc(C(=O)N2CCCC(Nc3ccc(C(C)C)cc3)C2)nn1C (configuration not stated) ?
MrgX1 agonist: inactive; RGS4 inh: inactive; MrgX1 PAM: inactive; Lipid droplet: -1; MrgX1 antagonist: inactive; RGS4 pot: inactive

Results for Cc1c(C(=O)O)sc2nc3n(c(=O)c12)CCC(C)CC3 (configuration not stated) ?
MrgX1 agonist: inactive; RGS4 inh: inactive; MrgX1 PAM: inactive; Lipid droplet: 93*; MrgX1 antagonist: inactive; RGS4 pot: inactive; Lipid drop inh: 27; AML12 cytotox: -0.37

What do the screens show for `O=[N+]([O-])c1cnc(Nc2ccccc2)nc1Nc1ccccc1`?
MrgX1 agonist: inactive; RGS4 inh: inactive; MrgX1 PAM: inactive; Lipid droplet: -3; MrgX1 antagonist: inactive; RGS4 pot: inactive

How did CCOC(=O)c1cc(NC(=O)N(C)C2CCCCC2)c(C)nc1C do in these assays?
MrgX1 agonist: inactive; RGS4 inh: inactive; MrgX1 PAM: inactive; Lipid droplet: 54*; MrgX1 antagonist: inactive; RGS4 pot: inactive; Lipid drop inh: 81*; AML12 cytotox: -0.98; AML12 tox ATP: 10

What do the screens show for `COc1ccc(C2(c3ccc(OC)cc3)NC(=O)N(CC(=O)Nc3ccc(OC)c(OC)c3)C2=O)cc1`?
MrgX1 agonist: inactive; RGS4 inh: inactive; MrgX1 PAM: inactive; Lipid droplet: 52*; MrgX1 antagonist: inactive; RGS4 pot: inactive; Lipid drop inh: 74*; AML12 cytotox: -1.3; AML12 tox ATP: 18

How did COc1ccccc1N=Nc1c(C)[nH]n(-c2ccccc2)c1=O do in these assays?
MrgX1 agonist: inactive; RGS4 inh: inactive; MrgX1 PAM: inactive; Lipid droplet: 56*; MrgX1 antagonist: inactive; RGS4 pot: inactive; Lipid drop inh: 4; AML12 cytotox: 0.029

Results for CCc1ccc(NC(=O)CSc2nc3ccccc3nc2N2CCCC2)cc1 ?
MrgX1 agonist: inactive; RGS4 inh: inactive; MrgX1 PAM: inactive; Lipid droplet: 74*; MrgX1 antagonist: inactive; RGS4 pot: inactive; Lipid drop inh: 101*; AML12 cytotox: 0.98; AML12 tox ATP: 1

How did COc1ccccc1NC(=O)Nc1nc(CC(=O)NCc2c(F)cccc2F)cs1 do in these assays?
MrgX1 agonist: inactive; RGS4 inh: inactive; MrgX1 PAM: inactive; MrgX1 antagonist: inactive; RGS4 pot: inactive

Results for CCCC(=O)NCc1nc2ccccc2n1CC(=O)c1ccccc1 ?
MrgX1 agonist: inactive; RGS4 inh: inactive; MrgX1 PAM: inactive; Lipid droplet: -1; MrgX1 antagonist: inactive; RGS4 pot: inactive

What do the screens show for `O=C(NCCO)c1cc2ccccc2cc1O`?
MrgX1 agonist: inactive; RGS4 inh: inactive; MrgX1 PAM: inactive; Lipid droplet: 50*!; MrgX1 antagonist: inactive; RGS4 pot: inactive; Lipid drop inh: 7; AML12 cytotox: -0.75

Results for COc1ccccc1NC1=C(N2CCCCC2)C(=O)c2ccccc2C1=O ?
MrgX1 agonist: inactive; RGS4 inh: inactive; MrgX1 PAM: inactive; Lipid droplet: 69*; MrgX1 antagonist: inactive; RGS4 pot: inactive; Lipid drop inh: 40; AML12 cytotox: -0.26

How did CN1CCN(C(=S)NC(=O)c2ccc(Br)cc2)CC1 do in these assays?
MrgX1 agonist: inactive; RGS4 inh: inactive; MrgX1 PAM: inactive; Lipid droplet: -14; MrgX1 antagonist: inactive; RGS4 pot: inactive
